# Sampled rows, rich in hits. Any-hit rate of the full collection: about 1.7%.
# CAL PDZ FP-1 – blocks peptide binding to the human CAL PDZ domain; inhibition, % at 24.9 µM; Q9HD26; purified CAL PDZ, TMR-peptide fluorescence polarization, 1 h; 0.92% of 300,000 active;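 active means mean inhibition of at least 30% with at least half of replicates also reaching 30%; inconclusive means no clear call, values can overlap the other calls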;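 further: 0% = DMSO neutral control and 100% = excess unlabeled competitor peptide PRC23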
# ARNT-TACC3 inh – disruptors of human ARNT/TACC3 interaction; Q9Y6A5; AlphaScreen His-ARNT PAS-B/GST-TACC3 binding, luminescence; TACC3 fragment carries E629A point mutation; inhibition, % at 9.99 µM; 0.66% of 390,000 active;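 active means mean inhibition of replicates at least 50% and at least half of replicates each reaching 50%; inconclusive means half or more replicates reach 50% but mean below 50%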;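 further: 0% = complete ARNT plus TACC3 wells and 100% = ARNT alone without TACC3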
# CAL PDZ FP-2 – blocks peptide binding to human CAL PDZ domain | Q9HD26 | 0.02% of 330,000 active | purified CAL PDZ, TMR-peptide fluorescence polarization, 1 h | inhibition, % at 20 µM | AID 504414;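 active means highest replicate inhibition of at least 40%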;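 further: plate controls were DMSO neutral control wells for no effect and unlabeled competitor peptide control wells for full effect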
#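 Material: tagged CAL PDZ domain; buffer or medium: 25 mM sodium phosphate pH 7.4, 150 mM NaCl, TCEP, IgG, Thesit; compound dosing: single point, 20 µM; schedule: 1 h incubation at room temperature before polarization reading; measured by: FP readout, S and P plane fluorescence; read-out basis: percent inhibition from loss of millipolarization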
# Rce1 inhib – yeast Ras-converting enzyme inhibition; 0.27% of 290,000 active; yeast membranes, quenched prenylated peptide cleavage fluorescence; calls only; AID 2563;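 active means fall in fluorescence gain of 50% or more versus controls, with final raw signal at or below 3038400; inconclusive means same 50% fall but final raw signal above 3038400; inactive means fall in fluorescence gain under 50%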;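 further: plate controls were neutral control wells for no effect and wells lacking membranes for full effect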
# Target sequence (Q03530 whole entry, looked up): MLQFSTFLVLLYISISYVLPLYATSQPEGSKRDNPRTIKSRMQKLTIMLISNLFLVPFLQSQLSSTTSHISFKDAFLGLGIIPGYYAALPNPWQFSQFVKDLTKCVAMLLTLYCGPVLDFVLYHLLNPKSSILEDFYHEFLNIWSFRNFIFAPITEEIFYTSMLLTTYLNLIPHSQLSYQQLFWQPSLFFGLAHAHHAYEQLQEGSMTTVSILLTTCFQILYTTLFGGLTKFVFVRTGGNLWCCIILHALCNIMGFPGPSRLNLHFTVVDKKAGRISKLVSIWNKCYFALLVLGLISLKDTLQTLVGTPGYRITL
# AI-2 QS mod – Vibrio harveyi AI-2 quorum sensing modulation; Vibrio harveyi JMH597 AI-2 luminescence/OD600 ratio, 9 h; hits give low values; strain lacks LuxN and CqsS sensors; 0 = neutral-control median; activity change, % at 7.5 µM; 0.4% of 300,000 active; in the data active means activity change below about -75%, passing the limit was not always enough; inconclusive means no clear call, values can overlap the other calls;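 further: luminescence divided by OD600 gain over 9 h not by final OD600 alone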
# JMH597 growth – retest: inhibitors of Vibrio harveyi JMH597 growth; shares compounds with AI-2 QS mod; OD600 absorbance, 9 h; lacks LuxN and CqsS sensors; growth inhibition, % at 7.5 µM; 1% of 750 active; AID 2726;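 active means every replicate shows growth inhibition above 50%; inconclusive means at least half, but not all, replicates pass that cutoff; inactive means fewer than half of replicates pass it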
# BB721 lum counter – retest counter-screen: BB721 constitutive quorum sensing luminescence decrease; shares compounds with AI-2 QS mod; Vibrio harveyi BB721 luminescence, 9 h; inhibition, % at 7.5 µM; 95% of 750 active; AID 2727;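 active means inhibition above about 80% in every replicate, not just on average, limit read from the data; inconclusive means at least half of replicates past the limit, but not all; inactive means fewer than half of replicates past the limit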
# BB721 growth rt – retest: inhibitors of Vibrio harveyi BB721 growth. shares compounds with AI-2 QS mod. OD600 absorbance, 9 h. growth inhibition, % at 7.5 µM. 3% of 750 active. AID 2728;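 active means every replicate shows growth inhibition above 50%; inconclusive means at least half but not all replicates above 50% inhibition; inactive means under half of replicates above 50% inhibition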
# JMH597 AI-2 mod – Vibrio harveyi AI-2 signaling luminescence modulation – JMH597 strain, confirmation; shares compounds with AI-2 QS mod; Vibrio harveyi JMH597 AI-2 quorum sensing luminescence, 9 h; luxN and CqsS knockout, AI-2 only; inhibition, % at 7.5 µM; 97% of 750 active;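 active means every replicate shows more than 75% inhibition of signal versus neutral control wells; inconclusive means half to three quarters of replicates exceed 75% inhibition; inactive means fewer than half of replicates exceed 75% inhibition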
# The depositor's hits bear a star; i = inactive; u = inconclusive; x = no result shown.
SMILES,CAL PDZ FP-1,ARNT-TACC3 inh,CAL PDZ FP-2,Rce1 inhib,AI-2 QS mod,JMH597 growth,BB721 lum counter,BB721 growth rt,JMH597 AI-2 mod
Cc1ccc(NC(=O)C2CCN(C(=O)[C@@H]3Cc4ccccc4CN3)CC2)cc1,7,0,0,i,9,x,x,x,x
O=C(c1ccc2nccnc2c1)N1CCCC(N2CCN(c3ccc(F)cc3)CC2)C1 (centres undefined),1,-2,0,i,19,x,x,x,x
O=C(COC(=O)C1CC1)Nc1ccc(Oc2ccccc2)cc1,-4,-5,-3,i,-82*,17,89*,-1,94*
COc1cccc(NC(=O)CN2C(=O)NC(c3ccccc3)(c3ccccc3)C2=O)c1,x,10,0,i,-93*,8,93*,10,97*
COc1ccc2cc(C(=O)C3CCCN(C(=O)CSc4nnc(C)o4)C3)ccc2c1 (centres undefined),28,x,-2,i,13,x,x,x,x
COc1cc(C(=O)Nc2cccc(C(C)=O)c2)cc(OC)c1OC,x,0,0,i,3,x,x,x,x
COc1ccc(CNC(=O)Nc2cccc(Cl)c2)cc1,-6,-1,0,i,-94*,0,97*,14,98*
O=C(NNS(=O)(=O)c1ccc(Cl)cc1)c1ccc(S(=O)(=O)N2CCCCC2)cc1,-2,5,-1,i,-97*,10,100*,-17,100*
CC(C)c1cc(C(=O)Nc2cccc(C(F)(F)F)c2)no1,-4,-3,-2,i,18,x,x,x,x
O=C(COC(=O)/C=C/c1ccccc1)NCCC1=CCCCC1,-2,-3,-4,i,11,x,x,x,x
COc1ccc(S(=O)(=O)c2nnn(-c3cccc(Cl)c3)c2N)cc1,2,-5,-1,i,u,1,99*,-70,100*
CC(Cc1cccnc1)NC(=O)c1cc(COc2c(F)cccc2F)on1 (centres undefined),-3,-2,-2,i,u,-17,88*,-6,92*
CCOc1ccc(CCNC(=O)Cn2c(-c3nonc3N)nc3ccccc32)cc1OCC,1,3,-3,x,x,x,x,x,x
O=C(O)c1ccc(N/N=C/c2ccc3c(c2)OCO3)cc1,-7,-3,-1,i,-85*,9,98*,39,98*
COc1ccc(C2CC(=O)Oc3c(C(CCN4CCCC(C)C4)c4ccc(N(C)C)cc4)c(OC)cc(OC)c32)cc1 (centres undefined),-3,20,-1,i,31,x,x,x,x
COc1ccccc1CNC(=O)COC(=O)Cc1ccc(Cl)cc1,0,33,-2,i,7,x,x,x,x
CCC1(c2ccccc2)NC(=O)N(CC(=O)Nc2cccc(C#N)c2)C1=O (centres undefined),x,10,-2,i,-94*,18,96*,18,97*
CC1(C)CC(=O)C=C(Nc2cc(-c3ccccc3)[nH]n2)C1,x,-11,-2,i,-79*,0,90*,-12,94*
COc1cccc(NC(=O)Cn2nnc(-c3ccccc3N)n2)c1,0,-1,-3,i,-81*,18,97*,34,97*
O=C(Cn1c(=O)oc2cc(S(=O)(=O)NCc3ccccc3)ccc21)NCc1ccco1,x,-5,0,i,u,5,100*,-47,100*
Cc1nc(SCC(=O)Nc2cccc(Cl)c2)n[nH]1,1,-10,0,i,4,x,x,x,x
Cn1cc(/C=C(\NC(=O)c2ccccc2Cl)C(=O)NCCCN2CCOCC2)c2ccccc21,5,4,-4,i,12,x,x,x,x
Cc1cccc(Oc2cnn(C(C)(C)C)c(=O)c2Cl)c1,1,x,-2,i,-92*,21,96*,-19,98*
COc1cc(/C=N/NC(=O)Cn2cnc3ccccc3c2=O)ccc1O,1,-1,-2,i,-89*,-7,95*,-17,97*

# Assay outcomes: PubChem, Broad Institute
